Results published in ChEMBL document CHEMBL4359865, “Synthesis and evaluation of 2,5-furan, 2,5-thiophene and 3,4-thiophene-based derivatives as CXCR4 inhibitors” (Eur J Med Chem, 2019).

Key:
[1] = biological target: C-X-C chemokine receptor type 4 (Homo sapiens) (UniProt P61073); assay: Inhibition of biotinylated TN14003 binding to CXCR4 in human MDA-MB-231 cells preincubated for 10 mins followed by biotinylated-TN14003 addition measured after 30 mins by streptavidin-rhodamine staining based fluorescence microscopic analysis; assay type: cell-based
Method in brief: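 MDA-MB-231 cells (CXCR4-overexpressing) exposed to compound at 1, 10, 100 and 1000 nM for 10 min at room temperature. Cells fixed in chilled 4% paraformaldehyde, rehydrated in PBS, then stained with 0.05 µg/mL biotinylated TN14003 for 30 min at room temperature, washed three times in PBS, and stained with streptavidin-rhodamine (1:150) for 30 min. Read by fluorescence microscopy. EC taken as the lowest concentration, by order of magnitude, giving a significant drop in fluorescence versus control.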

[2] = biological target: C-X-C chemokine receptor type 4 (Homo sapiens) (UniProt P61073); assay: Inhibition of CXCR4-mediated chemotaxis in human MDA-MB-231 cells assessed as reduction in CXCL12alpha-induced cell invasion at 100 nM incubated for 22 hrs by hematoxylin/eosin dye-based matrigel assay relative to control
Method in brief: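 Run in a Matrigel invasion chamber. The bottom chamber held CXCL12 (200 ng/mL). MDA-MB-231 cells were treated with compound at 100 nM, placed in the top chamber, and incubated 22 h in a humidified incubator. Non-invading cells were swabbed off; cells in the bottom chamber were H&E-stained, fixed in methanol and counted. Results given as % inhibition of invasion versus negative control.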

[3] = Toxicity in C57BL/6J mouse at 10 mg/kg, ip; assay type: organism-based; conditions: in vivo
Mus musculus = assay: Antiinflammatory activity in C57BL/6J mouse assessed as inhibition of carrageenan-induced paw edema at 10 mg/kg, ip daily dosed 30 mins after carrageenan challenge and measured after 74 hrs carrageenan challenge and 2 hrs post last dose by caliper method relative to control; assay type: functional

Chain of C-X-C chemokine receptor type 4 (Homo sapiens) (P61073 whole entry): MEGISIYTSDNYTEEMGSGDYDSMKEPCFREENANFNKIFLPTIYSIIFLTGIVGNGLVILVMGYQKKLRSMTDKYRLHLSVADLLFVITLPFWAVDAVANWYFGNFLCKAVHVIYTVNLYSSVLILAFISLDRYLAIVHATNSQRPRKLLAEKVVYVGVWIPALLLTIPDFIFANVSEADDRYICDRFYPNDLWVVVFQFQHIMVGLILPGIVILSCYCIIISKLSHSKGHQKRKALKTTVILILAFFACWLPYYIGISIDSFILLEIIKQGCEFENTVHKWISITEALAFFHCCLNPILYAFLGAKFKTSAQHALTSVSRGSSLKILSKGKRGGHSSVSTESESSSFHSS

`COc1cccc(NCc2ccc(CNc3cccc(OC)c3)s2)c1` gave an EC [1] of 1000 nM.

Molecule `FC(F)(F)c1ccc(NCc2cscc2CNc2ccc(C(F)(F)F)cc2)cc1` has an EC [1] greater than 1000 nM.

In the case of `c1cc(CN2CCSCC2)sc1CN1CCSCC1`, the inhibition [2] is reported as 88%, the EC [1] is reported as 1 nM and the Activity [3] is reported as “Non-Toxic”.

`Fc1cccc(NCc2ccc(CNc3cccc(F)c3)s2)c1` showed an EC [1] greater than 1000 nM.

For `Fc1cccc(NCc2ccc(CNc3cccc(F)c3)o2)c1`, the EC [1] was greater than 1000 nM.

Work on `Fc1ccccc1NCc1ccc(CNc2ccccc2F)s1` yielded an EC [1] of 1000 nM.

In the case of `c1cc(CN2CCOCC2)sc1CN1CCOCC1`, the EC [1] is reported as greater than 1000 nM.

For `c1cc(CN2CCSCC2)oc1CN1CCSCC1`, the inhibition [2] was 79% and the EC [1] was 10 nM.

`Cc1ccc(NCc2cscc2CNc2ccc(C)cc2)cc1` showed an EC [1] greater than 1000 nM.

In the case of `Cc1ccc(NCc2ccc(CNc3ccc(C)cc3)o2)cc1`, the inhibition [2] is reported as 75%, the EC [1] is reported as 100 nM and the Activity [3] is reported as “Non-Toxic”. The inhibition in vivo at 10 mg/kg (Mus musculus) was 15%.

Molecule `CCc1ccc(NCc2cscc2CNc2ccc(CC)cc2)cc1` has an EC [1] greater than 1000 nM.

With `c1ccc(NCc2cscc2CNc2ccccc2)cc1` the inhibition [2] was 72%, the EC [1] was 10 nM and the Activity [3] was “Non-Toxic”.

`CCc1cccc(NCc2ccc(CNc3cccc(CC)c3)s2)c1` showed an EC [1] greater than 1000 nM.

With `COc1ccccc1NCc1ccc(CNc2ccccc2OC)s1` the inhibition [2] was 52%, the EC [1] was 10 nM and the Activity [3] was “Non-Toxic”.

Molecule `Clc1ccc(NCc2cscc2CNc2ccc(Cl)cc2)cc1` has an EC [1] greater than 1000 nM.

For `FC(F)(F)c1ccccc1NCc1ccc(CNc2ccccc2C(F)(F)F)o1`, the inhibition [2] was 24% and the EC [1] was 100 nM.

With `c1ccc(NCc2ccc(CNc3ccccc3)s2)cc1` the inhibition [2] was 68%, the EC [1] was 1 nM and the Activity [3] was “Non-Toxic”. It also gave an inhibition in vivo at 10 mg/kg (Mus musculus) of 30%.

With `FC(F)(F)c1ccccc1NCc1ccc(CNc2ccccc2C(F)(F)F)s1` the EC [1] was greater than 1000 nM.

With `Clc1ccccc1NCc1ccc(CNc2ccccc2Cl)s1` the inhibition [2] was 93%, the EC [1] was 10 nM and the Activity [3] was “Non-Toxic”. The inhibition in vivo at 10 mg/kg (Mus musculus) was greater than 5%.

With `COc1ccccc1NCc1ccc(CNc2ccccc2OC)o1` the inhibition [2] was 5% and the EC [1] was 100 nM.

For `Clc1ccccc1NCc1ccc(CNc2ccccc2Cl)o1`, the EC [1] was greater than 1000 nM.

`CCc1cccc(NCc2ccc(CNc3cccc(CC)c3)o2)c1` showed an EC [1] greater than 1000 nM.

With `Fc1ccccc1NCc1ccc(CNc2ccccc2F)o1` the inhibition [2] was 71%, the EC [1] was 10 nM and the Activity [3] was “Non-Toxic”.

For `c1ccc(NCc2ccc(CNc3ccccn3)cc2)nc1`, the Activity [3] was “Non-Toxic” and the inhibition in vivo at 10 mg/kg (Mus musculus) was 40%.

With `Cc1cccc(NCc2cscc2CNc2cccc(C)c2)c1` the EC [1] was greater than 1000 nM.

With `Clc1cccc(NCc2ccc(CNc3cccc(Cl)c3)s2)c1` the inhibition [2] was 51%, the EC [1] was 100 nM and the Activity [3] was “Non-Toxic”.

In the case of `c1cc(CN2CCOCC2)oc1CN1CCOCC1`, the EC [1] is reported as 1000 nM.

For `Clc1ccc(NCc2ccc(CNc3ccc(Cl)cc3)o2)cc1`, the inhibition [2] was 48%, the EC [1] was 10 nM and the Activity [3] was “Non-Toxic”. It also gave an inhibition in vivo at 10 mg/kg (Mus musculus) of 17%.

Work on `Clc1ccc(NCc2ccc(CNc3ccc(Cl)cc3)s2)cc1` yielded an inhibition [2] of 22% and an EC [1] of 1 nM.

With `CSc1ccc(NCc2ccc(CNc3ccc(SC)cc3)s2)cc1` the inhibition [2] was 88% and the EC [1] was 100 nM.

For `Fc1ccc(NCc2cscc2CNc2ccc(F)cc2)cc1`, the EC [1] was greater than 1000 nM.

For `CCc1ccccc1NCc1ccc(CNc2ccccc2CC)o1`, the EC [1] was 1000 nM.

For `Clc1cccc(NCc2cscc2CNc2cccc(Cl)c2)c1`, the EC [1] was greater than 1000 nM.

In the case of `CN1CCN(Cc2ccc(CN3CCN(C)CC3)s2)CC1`, the inhibition [2] is reported as 86% and the EC [1] is reported as 100 nM.

For `COc1ccc(NCc2ccc(CNc3ccc(OC)cc3)s2)cc1`, the inhibition [2] was 84%, the EC [1] was 10 nM and the Activity [3] was “Non-Toxic”.

With `CCc1ccc(NCc2ccc(CNc3ccc(CC)cc3)o2)cc1` the EC [1] was greater than 1000 nM.

With `CCc1ccccc1NCc1ccc(CNc2ccccc2CC)s1` the EC [1] was 1000 nM.

`COc1cccc(NCc2ccc(CNc3cccc(OC)c3)o2)c1` gave an EC [1] greater than 1000 nM.

Work on `Cc1cccc(NCc2ccc(CNc3cccc(C)c3)s2)c1` yielded an EC [1] greater than 1000 nM.

In the case of `CN1CCN(Cc2ccc(CN3CCN(C)CC3)o2)CC1`, the inhibition [2] is reported as 82%, the EC [1] is reported as 10 nM and the Activity [3] is reported as “Non-Toxic”.

For `FC(F)(F)c1cccc(NCc2ccc(CNc3cccc(C(F)(F)F)c3)o2)c1`, the EC [1] was greater than 1000 nM.

`CCc1ccc(NCc2ccc(CNc3ccc(CC)cc3)s2)cc1` gave an EC [1] greater than 1000 nM.

For `FC(F)(F)c1cccc(NCc2cscc2CNc2cccc(C(F)(F)F)c2)c1`, the EC [1] was greater than 1000 nM.

With `Fc1ccc(NCc2ccc(CNc3ccc(F)cc3)o2)cc1` the inhibition [2] was 53%, the EC [1] was 100 nM and the Activity [3] was “Non-Toxic”. The inhibition in vivo at 10 mg/kg (Mus musculus) was 31%.

With `Cc1cccc(NCc2ccc(CNc3cccc(C)c3)o2)c1` the EC [1] was greater than 1000 nM.

For `FC(F)(F)c1ccc(NCc2ccc(CNc3ccc(C(F)(F)F)cc3)s2)cc1`, the EC [1] was greater than 1000 nM.

For `Cc1ccccc1NCc1ccc(CNc2ccccc2C)o1`, the EC [1] was greater than 1000 nM.

Work on `CSc1ccc(NCc2ccc(CNc3ccc(SC)cc3)o2)cc1` yielded an EC [1] greater than 1000 nM.

`Fc1ccc(NCc2ccc(CNc3ccc(F)cc3)s2)cc1` showed an EC [1] greater than 1000 nM.

Molecule `c1ccc(NCc2ccc(CNc3ccccc3)o2)cc1` has an EC [1] greater than 1000 nM.

With `FC(F)(F)c1cccc(NCc2ccc(CNc3cccc(C(F)(F)F)c3)s2)c1` the inhibition [2] was 77%, the EC [1] was 100 nM and the Activity [3] was “Non-Toxic”.

For `Cc1ccccc1NCc1ccc(CNc2ccccc2C)s1`, the inhibition [2] was 61%, the EC [1] was 10 nM and the Activity [3] was “Non-Toxic”.

For `Clc1cccc(NCc2ccc(CNc3cccc(Cl)c3)o2)c1`, the EC [1] was greater than 1000 nM.

In the case of `Cc1ccc(NCc2ccc(CNc3ccc(C)cc3)s2)cc1`, the inhibition [2] is reported as 49%, the EC [1] is reported as 100 nM and the Activity [3] is reported as “Non-Toxic”.

With `Fc1cccc(NCc2cscc2CNc2cccc(F)c2)c1` the EC [1] was greater than 1000 nM.

In the case of `COc1ccc(NCc2ccc(CNc3ccc(OC)cc3)o2)cc1`, the EC [1] is reported as greater than 1000 nM.

In the case of `FC(F)(F)c1ccc(NCc2ccc(CNc3ccc(C(F)(F)F)cc3)o2)cc1`, the EC [1] is reported as greater than 1000 nM.
